Data set [1] addresses T1, D(2) dopamine receptor (Homo sapiens, UniProt P14416). As to the kind of experiment: Positive allosteric modulator activity at human dopamine D2 receptor expressed in CHO cells assessed as reduction in forskolin-stimulated cAMP level at 0.01 nM preincubated for 10 mins followed by forskolin addition measured after 5 mins in presence of dopamine by HTRF assay relative to control. Type of data set: functional, cell-based. More on the design: scale not given: the % may be the effect or the level left. The settings on record: time 15.0 min. In a few lines:
(§1)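 CHO cells expressing human D2R, assayed in the presence of 0.1 μM dopamine. Compounds screened between 0.01 nM and 10 μM. Inhibition of forskolin-stimulated cAMP measured by HTRF and expressed as % increase over the 0.1 μM dopamine effect. Mean ± SD of three independent measurements; Student's t-test, p < 0.05.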
On the technique in general: Changes in cAMP serve as a functional read-out for many G protein-coupled receptors.

Data set [2] has as its target T1, D(2) dopamine receptor. Description: Positive allosteric modulator activity at human dopamine D2 receptor expressed in CHO cells assessed as reduction in forskolin-stimulated cAMP level preincubated for 10 mins followed by forskolin addition measured after 5 mins in presence of dopamine by HTRF assay (reference value: 87.08 +/- 24.87 nM). The data set is classed as functional, cell-based. The procedure, abridged: (§2)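 Dopamine concentration–response curves run alone or with a fixed compound concentration (0.01 or 1 nM) in human D2R-expressing CHO cells. Forskolin-stimulated cAMP inhibition read by HTRF. Dopamine EC50 and Emax derived from the curves. Three independent experiments in duplicate, mean ± SD.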

The target in data set [3] is T1, D(2) dopamine receptor. Description: Positive allosteric modulator activity at human dopamine D2 receptor expressed in CHO cells assessed as reduction in forskolin-stimulated cAMP level by measuring maximum efficacy at 0.01 nM preincubated for 10 mins followed by forskolin addition measured after 5 mins in presence of dopamine by HTRF assay relative to control. Conditions: filed as positive allosteric modulator, time 15.0 min. The data set is classed as functional, cell-based. In a few lines:
as §2

Data set [4] has as its target T1, D(2) dopamine receptor. As to the kind of experiment: Positive allosteric modulator activity at human dopamine D2 receptor expressed in CHO cells assessed as fold increase in dopamine potentiation by measuring reduction of forskolin-stimulated cAMP level at 0.01 nM preincubated for 10 mins followed by forskolin addition measured after 5 mins in presence of dopamine by HTRF assay. Type of data set: functional, cell-based. Conditions: filed as positive allosteric modulator, time 15.0 min. In a few lines:
as §2

The target in data set [5] is T1, D(2) dopamine receptor. As to the kind of experiment: Positive allosteric modulator activity at human dopamine D2 receptor expressed in CHO cells assessed as reduction in forskolin-stimulated cAMP level at 1 nM preincubated for 10 mins followed by forskolin addition measured after 5 mins in presence of dopamine by HTRF assay. The settings on record: time 15.0 min. Type of data set: functional, cell-based. In a few lines:
as §2

Data set [6] has as its target T1, D(2) dopamine receptor. Description: Agonist activity at human dopamine D2 receptor expressed in CHO cells assessed as reduction in forskolin-stimulated cAMP level at 1 to 1000 nM preincubated for 10 mins followed by forskolin addition measured after 5 mins by HTRF assay. Conditions: dose 1-1000 nM, time 15.0 min. Type of data set: functional, cell-based. The procedure, abridged: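 Agonist mode, without dopamine, in CHO cells expressing human D2R. Compound tested at 1 nM to 1 μM, with dopamine as positive control. Read-out is inhibition of forskolin-stimulated cAMP accumulation by HTRF. Mean ± standard deviation of three independent measurements.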

Data set [7] is described as follows: Neurotoxicity in human SH-SY5Y cells at 200 uM incubated for 48 hrs by MTT assay relative to control. The data set is classed as functional. The procedure, abridged: (§3)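 SH-SY5Y neuroblastoma cells differentiated 6 days with retinoic acid and TPA. Exposed 48 h to compound at 200 μM dissolved in DMSO (0.5% final), with 6-OHDA at 125 μM in PBS as positive control. MTT reduction read-out as % of control. 14–16 wells from 4 independent experiments, mean ± SD; ANOVA with Tukey post hoc test.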
(In general: Tetrazolium assays rely on reduction of a dye to a coloured formazan, in cell work by metabolically active cells.)

Data set [8] can be described thus: Lipophilicity, logP of the compound in Octan-1-ol/water by shake-flask method. Type of data set: physicochemical.
The target of data set [9] is T1, D(2) dopamine receptor. Description: Positive allosteric modulator activity at human dopamine D2 receptor expressed in CHO cells assessed as reduction in forskolin-stimulated cAMP level by measuring maximum efficacy at 10 nM preincubated for 10 mins followed by forskolin addition measured after 5 mins in presence of dopamine by HTRF assay relative to control. The data set is classed as functional, cell-based. More on the design: scale not given: the % may be the effect or the level left. Conditions: time 15.0 min. The procedure, abridged:
as §1

Data set [10] deals with T1, D(2) dopamine receptor. Description: Positive allosteric modulator activity at human dopamine D2 receptor expressed in CHO cells assessed as reduction in forskolin-stimulated cAMP level at 0.01 nM preincubated for 10 mins followed by forskolin addition measured after 5 mins in presence of dopamine by HTRF assay. The data set is classed as functional, cell-based. Conditions: time 15.0 min. The procedure, abridged: as §1

The target of data set [11] is T1, D(2) dopamine receptor. As to the kind of experiment: Positive allosteric modulator activity at human dopamine D2 receptor expressed in CHO cells assessed as fold increase in dopamine potentiation by measuring reduction of forskolin-stimulated cAMP level at 1 nM preincubated for 10 mins followed by forskolin addition measured after 5 mins in presence of dopamine by HTRF assay. Type of data set: functional, cell-based. The settings on record: filed as positive allosteric modulator, time 15.0 min. In a few lines:
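CHO cells stably expressing human D2R. Dopamine concentration–response curves were run with or without modulator at a fixed concentration. D2R activation was read as inhibition of forskolin-stimulated cAMP accumulation by HTRF. The fold shift was derived from DA EC50 values, with Emax also fitted. Three independent experiments, each in duplicate, mean ± SD.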

The target in data set [12] is T1, D(2) dopamine receptor. Description: Positive allosteric modulator activity at human dopamine D2 receptor expressed in CHO cells assessed as reduction in forskolin-stimulated cAMP level by measuring maximum efficacy at 1 nM preincubated for 10 mins followed by forskolin addition measured after 5 mins in presence of dopamine by HTRF assay relative to control. The data set is classed as functional, cell-based. Conditions: filed as positive allosteric modulator, time 15.0 min. In a few lines: as §2

In data set [13] the test system is SH-SY5Y. As to the kind of experiment: Neurotoxicity in human SH-SY5Y cells at 200 uM incubated for 48 hrs by MTT assay. Type of data set: functional, cell-based. In a few lines:
as §3

Data set [14] in a line: Neurotoxicity in human SH-SY5Y cells at 125 uM incubated for 48 hrs by MTT assay relative to control. Type of data set: functional. The procedure, abridged: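 SH-SY5Y cells pre-differentiated 6 days with retinoic acid and TPA. 6-OHDA freshly prepared in sterile PBS, tested at 125 μM for 48 h; DMSO-solubilised test agents were run alongside (DMSO 0.5% final). Viability read by MTT reduction, expressed as % of control. 14–16 wells, 4 independent experiments; ANOVA with Tukey post hoc versus control.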

The source made the active and inactive calls. The calls are words filed in the database; no cut-off is given here. Where a SMILES comes first, the peptide text is derived from it.

The EC50 is the concentration at which the effect is half-maximal. For orientation: Emax means the maximal effect, on the per cent scale that the assay sets. A word on the logP: it is a log measure of how a compound divides between an organic and an aqueous phase.

T1 sequence (P14416 whole entry): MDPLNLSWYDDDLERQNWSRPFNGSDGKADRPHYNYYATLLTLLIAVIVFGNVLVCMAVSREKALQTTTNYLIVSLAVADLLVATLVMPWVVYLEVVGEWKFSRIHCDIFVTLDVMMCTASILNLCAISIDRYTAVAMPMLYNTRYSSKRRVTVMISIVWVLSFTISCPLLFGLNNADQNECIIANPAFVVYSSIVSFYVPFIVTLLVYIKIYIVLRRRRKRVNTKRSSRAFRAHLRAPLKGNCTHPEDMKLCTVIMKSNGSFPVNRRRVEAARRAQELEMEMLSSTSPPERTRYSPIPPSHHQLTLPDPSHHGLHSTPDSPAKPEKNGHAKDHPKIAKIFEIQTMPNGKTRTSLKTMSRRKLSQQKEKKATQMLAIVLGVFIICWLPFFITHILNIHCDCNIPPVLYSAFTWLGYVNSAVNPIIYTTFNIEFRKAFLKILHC

For `CC(C)C[C@H](NC(=O)[C@@H]1CCCN1C(=O)OC(C)(C)C)C(=O)NCC(=O)NC12CC3CC(CC(C3)C1)C2`, the Activity in [1] amounted to 15.3%; in [7], 89.73%. Besides, the EC50 in data set [2] was found to be 17.8 nM. The Emax in data set [3] was found to be 100%. Also, the fold change (FC) in data set [4] is 4.9. The outcome in data set [5] and in data set [6] was inactive. In data set [8], this compound yielded a logP of 2.62.

As to `CC(C)C[C@H](NC(=O)[C@@H]1CCCN1)C(=O)NCC(N)=O` (H-Pro-Leu-Gly-NH2), the Activity in [9] amounted to 31.9%; in data set [7], 94.09%. Also, the result in data set [10] was inactive. Besides, the fold change (FC) in data set [11] was 3.7. Moreover, in data set [12], the Emax was 100%. This compound returned a logP in [8] of -0.56.

As to `CC(C)C[C@H](NC(=O)[C@@H]1CCCN1)C(=O)NCC(=O)NC12CC3CC(CC(C3)C1)C2`, the Activity in [1] stood at 10.3%. The EC50 in data set [2] amounted to 26.4 nM. Besides, the Emax in data set [3] was found to be 100%. For the same compound, the fold change (FC) in data set [4] amounted to 3.3. Also, the outcome in data set [5], in [6] and in data set [13] was inactive.

`NCCc1cc(O)c(O)cc1O` [OXIDOPAMINE] gave an Activity in data set [14] of 58.27%.
